HKDC1 inhibitor – blocks human hexokinase HKDC1 activity; Q2TB90; recombinant HKDC1, G6PDH/diaphorase resazurin coupled fluorescence; inhibition, % at 20 µM; 340,000 compounds, 0.16% hits; AID 493160;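 active means inhibition above about 35% when tested at 20 µM, limit read from the data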
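Test system: Recombinant HKDC1 (HK5) hexokinase enzyme, produced in-house | Input: HKDC1 at 5 µg/mL | Buffer or medium: Tris pH 8.0 buffer with MgCl2, Tween-20, BSA, BME | Schedule: 90 min reaction incubation at room temperature, dark | Technique: Resazurin-to-resorufin fluorescence via G6PDH and diaphorase coupling, 525/613 nm | Controls: DMSO wells with and without enzyme mix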
Beta2AR agonist – agonists of human beta-2 adrenergic receptor inducing internalization; P07550; Am2.2-beta2AR cells, FAP receptor internalization, flow cytometry; response, % (concentration not given with the values); 340,000 compounds, 0.43% hits; AID 504454;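 active means response above a set limit, near 3 SD of response in nonfluorescent compounds, cut at about 42% in these data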
Target sequence (P07550 whole entry, looked up): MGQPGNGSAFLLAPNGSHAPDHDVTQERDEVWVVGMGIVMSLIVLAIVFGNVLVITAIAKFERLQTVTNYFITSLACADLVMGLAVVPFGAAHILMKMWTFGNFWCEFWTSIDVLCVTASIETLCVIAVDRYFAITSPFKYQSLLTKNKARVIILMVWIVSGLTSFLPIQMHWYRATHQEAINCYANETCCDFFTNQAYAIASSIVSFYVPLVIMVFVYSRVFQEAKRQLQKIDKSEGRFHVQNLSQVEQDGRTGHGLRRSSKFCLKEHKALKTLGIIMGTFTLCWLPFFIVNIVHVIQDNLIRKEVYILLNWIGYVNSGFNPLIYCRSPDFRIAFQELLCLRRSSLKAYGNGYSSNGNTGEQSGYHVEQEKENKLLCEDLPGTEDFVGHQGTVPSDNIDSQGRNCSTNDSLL
UCH37 DUB inh – human UCH37 deubiquitinating enzyme inhibition. purified proteasome/UCH37, Ub-AMC cleavage fluorescence. inhibition, % (concentration not given with the values). Q9Y5K5. 330,000 compounds, 0.33% hits. AID 588478;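 active means mean inhibition over replicate wells above about 20%, limit read from the data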
Target sequence (Q9Y5K5 whole entry, looked up): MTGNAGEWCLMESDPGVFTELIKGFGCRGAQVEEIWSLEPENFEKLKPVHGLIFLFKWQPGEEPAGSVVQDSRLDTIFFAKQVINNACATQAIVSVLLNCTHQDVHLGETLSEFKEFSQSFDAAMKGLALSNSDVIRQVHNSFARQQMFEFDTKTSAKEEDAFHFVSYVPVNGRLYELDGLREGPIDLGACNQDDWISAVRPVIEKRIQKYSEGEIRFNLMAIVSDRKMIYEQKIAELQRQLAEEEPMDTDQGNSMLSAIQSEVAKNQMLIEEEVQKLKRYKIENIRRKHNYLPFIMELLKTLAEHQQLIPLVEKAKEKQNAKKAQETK
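System: Proteasome-associated human UCH37 deubiquitinase; Input: 0.15 nM proteasome in added enzyme buffer; Also added: Ub-AMC substrate from 1 µM stock; Incubation: 30 min compound-proteasome preincubation then 25 min substrate reaction, room temperature; Detection: fluorescence, ex 355 nm, em 460 nm; Read-out: % inhibition of Ub-AMC cleavage fluorescence; Benchmarks: no-proteasome and no-compound wells.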
H9c2 protect – myocardial damage modulation in H9c2 cells. H9c2 cardiomyocytes, H2O2 injury protection, ATPLite, 2 h. protection from H2O2 cell death, % at 20 µM. 360,000 compounds, 0.63% hits. AID 588492;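 active means compounds giving at least 50% protection of heart cells from peroxide-induced death in the single-dose screen, raw or plate-pattern-corrected value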
PfG6PD inh – PfG6PD (Plasmodium falciparum) enzyme inhibition; PfGluPho enzyme, NADPH resazurin-diaphorase fluorescence; inhibition, % at 20 µM; 350,000 compounds, 0.78% hits; AID 504690;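 active means inhibition reaching at least a set limit at 20 µM in the primary screen, cut at about 59% in these data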
aDG glyco act – alpha-DG glycosylation activation | 360,000 compounds, 0.22% hits | Pro5-aDG cells, alpha-DG glycosylation AlphaScreen (IIH6); 0% Pro5, 100% B10-LARGE cell signal | activation, % at 10 µM;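 active means activation of at least 8% versus controls, or a plate z-score of at least 8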;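 further: Pro5 are CHO cells carrying HIG-tagged alpha-DG that lacks glycosylation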
PfG6PD confirm – PfG6PD inhibition, single-dose confirmed; shares compounds with PfG6PD inh; AID 504753; inhibition, % at 20 µM; recombinant PfGluPho, NADPH-diaphorase-resazurin fluorescence; 2,400 compounds, 34% hits;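 active means inhibition of at least 50% at 20 µM in any single replicate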
Diaph ctr 10uM – counter-screen for P. falciparum G6PD inhibitors: diaphorase inhibitors, oxidizers; shares compounds with PfG6PD inh; diaphorase-coupled resazurin reduction, fluorescence, NADPH 10 uM; inhibition, % at 20 µM; 820 compounds, 39% hits; AID 504862;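 active means average inhibition reaching 50% or more with the compound at 20 µM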;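 further: resorufin red fluorescence formed as diaphorase reduces resazurin using NADPH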
Diaphorase 30uM – diaphorase inhibition or oxidation at 30 uM NADPH | shares compounds with PfG6PD inh | Diaphorase/resazurin coupled assay, resorufin fluorescence | inhibition, % at 20 µM | 820 compounds, 29% hits | AID 504863;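 active means inhibition averaging 50% or more, tested at 20 µM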
Numbers stand for hits; 0 = inactive; - = not tested or not shown. Hits are enriched below; roughly 2.1% of the tested compounds scored in any of these assays.

SMILES	HKDC1 inhibitor	Beta2AR agonist	UCH37 DUB inh	H9c2 protect	PfG6PD inh	aDG glyco act	PfG6PD confirm	others
CCOC(=O)CN1NC2(CCCCCCC2)NC1=S	0	0	0	0	66	0	0
Cc1cccc(-n2ncc3c(NC4CCCCC4)ncnc32)c1	0	0	0	0	66	0	0
COc1ccc(COC(=O)NN=C(C)CC(=O)NCc2ccc(Cl)cc2)cc1	-	-	0	-	-	-	-
COC(=O)CSc1nc(N2CCOCC2)c2c(c1C#N)CC(C)(C)OC2	0	0	0	0	0	0	-
CC(C)(C)Nc1nc(-c2ccc3c(c2)CCN3C(=O)C2CC2)cs1	0	0	0	0	69.5	0	0
COc1ccc2c(c1)CCc1cc(C(=O)N3CCN(c4ccc(N5CCOCC5)nn4)CC3)sc1-2	0	0	0	0	77	0	0
c1ccc(-c2ccc(C3=Nn4c(Cn5nnc6ccccc65)nnc4SC3)cc2)cc1	0	0	0	0	72	0	0
CCN1CCN(C(=S)c2ccc(O)cc2)CC1	0	0	0	0	70	0	53	Diaph ctr 10uM=0;Diaphorase 30uM=0
Cc1ccc(NC(=O)c2ccc(CSc3nnc(-c4ccncc4)n3C)cc2)cc1	0	0	0	0	0	0	-
N#C/C(=C/c1ccc(N2CCOCC2)o1)c1ccc(Br)cc1	0	0	0	0	80.3	0	0
O=C(NN=C1CC2CC=CC12)c1ccccc1Cl (stereo not drawn)	-	-	0	-	-	-	-
N#CC(=NNc1ccc(S(=O)(=O)N2CCCCCC2)cc1)C(N)=S	-	-	0	-	-	-	-
COc1ccc(Br)cc1CNc1ccc(O)cc1	0	0	0	0	67.6	0	0
N#CC1=C2SCN(c3ccccc3)CN2C(=O)CC1c1cccs1 (stereo not drawn)	0	0	0	0	71	0	0
Cc1ccc(C(=O)COC(=O)c2c(C)cc(=O)oc2C)cc1[N+](=O)[O-]	0	0	0	0	66.7	0	0
O=C1N/C(=N/NC(=O)c2cccc3ccccc23)S/C1=C\c1ccccc1OCc1ccccc1	0	0	0	0	0	0	-
COc1ccc(-c2cc3ccccc3cn2)cc1	0	0	0	0	59	0	0
Cc1cc(-n2c(C)cc(C(=O)COc3ccc(F)c(F)c3)c2C)no1	0	0	0	0	60.6	0	0
O=C(NN=Cc1cc(Br)c(Br)o1)c1cncc(Br)c1	-	-	0	-	-	-	-
CCCCNc1c(-c2ccc(SC(C)CC)c(OC)c2)nc2ccc(C)cn12 (stereo not drawn)	0	0	0	0	0	0	-
O=c1ccc2cc3c4c(c2o1)CCCN4CCC3	0	0	0	0	0	0	-
COc1ccccc1-n1c(SCC(=O)NCc2ccc3c(c2)OCO3)nc2cc([N+](=O)[O-])ccc21	0	0	0	107.0	95.2	0	0
Cc1cc[n+](CC[n+]2ccc(C)cc2)cc1	0	0	0	0	0	0	-
O=C(C[C@H]1C[C@H](C(=O)N2CCOCC2)[C@@]2(CCC3CCCC3)c3[nH]c4cc(-c5ccco5)ccc4c3CCN2C1=O)NCCN1CCOCC1	0	0	0	0	0	0	-
Clc1cccc(Nc2ncnc3c2cnn3-c2ccccc2)c1	0	0	0	0	83	0	0
SMILES	HKDC1 inhibitor	Beta2AR agonist	UCH37 DUB inh	H9c2 protect	PfG6PD inh	aDG glyco act	PfG6PD confirm	others
O=S(=O)(Oc1ccccc1/C=N/n1cnnc1)c1ccccc1	0	0	-	0	96	0	81	Diaph ctr 10uM=81;Diaphorase 30uM=63
O=C(CSc1ccccc1)NN=Cc1ccccc1O	-	-	0	-	-	-	-
Clc1ccc(C2=Nn3c(Cn4nnc5ccccc54)nnc3SC2)cc1	0	0	0	0	63	0	0
Cc1cc(O)c(C(C)C)cc1N=Cc1ccccc1O	0	0	0	0	102.8	0	0
O=C(c1ccc2c(c1)N(Cc1ccccc1F)C(=O)c1ccccc1S2)N1CCOCC1	0	-	0	-	69	-	0
CC(C)(C)c1ccc(O)c(O)c1	0	0	-	0	81	0	72	Diaph ctr 10uM=0;Diaphorase 30uM=0
Nc1sc(-c2ccccc2)cc1C(=O)NN=Cc1ccc(Cl)cc1	-	-	0	-	-	-	-
CN(C)c1ccc(C=NNC(=O)COc2ccccc2)cc1	-	-	0	-	-	-	-
COc1ccc([C@H]2C(C#N)=C([S-])N[C@](C)(O)[C@@H]2[n+]2ccccc2)cc1	0	0	0	0	69	0	0
O=C(NN=Cc1ccco1)C12CC3CC(CC(C3)C1)C2	-	-	0	-	-	-	-
CC(=O)Nc1cccc(NC(=O)c2ccc3[nH]c(C)c(C)c3c2)c1	0	0	0	0	78	0	0
COCCCN1C(=O)C(=O)/C(=C(/O)c2ccc(OC)cc2)C1c1ccc(O)c(OC)c1 (stereo not drawn)	0	0	0	0	0	0	-
COc1ccc(-n2c(SCC#N)nc3c(sc(=S)n3-c3ccccc3)c2=O)c(OC)c1	0	0	0	0	91.0	0	0
COc1ccc(Br)cc1C=NNC(=O)CNC(=O)C1COc2ccccc2O1 (stereo not drawn)	-	-	0	-	-	-	-
O=C1C2CCCCN2C(=O)N1CCCCN1CCN(c2cccc(Cl)c2)CC1 (stereo not drawn)	0	0	0	0	0	0	-
O=[N+]([O-])c1ccc(NN=Cc2cn(Cc3ccc(F)cc3)c3ccccc23)nc1	-	-	0	-	-	-	-
O=C(NN=Cc1cnc(N2CCCCC2)s1)c1ccc(C(F)(F)F)cc1	-	-	0	-	-	-	-
Cc1cc(O)c(C(C)C)cc1N=Cc1cc([N+](=O)[O-])ccc1O	0	0	0	0	82.3	0	0
COc1cc(C=NNC(=O)Cc2csc(C)n2)ccc1OCC(C)C	-	-	0	-	-	-	-
CS(=O)(=O)N1CCN(c2ccc(NC(=O)c3ccc(-c4ccc(Cl)cc4)o3)cc2)CC1	0	0	0	0	0	0	-
Cc1c(C(=O)c2ccc(F)cc2F)c2ccccn2c1CCC#N	0	0	-	0	94.5	0	0
COc1cc(CNc2ccc3[nH]c(=O)[nH]c3c2)ccc1OCc1ccccc1	0	0	0	0	65	0	50	Diaph ctr 10uM=0;Diaphorase 30uM=0
COc1cccc(NC2=C(NCCO)C(=O)c3ccccc3C2=O)c1	0	0	0	0	0	0	-
Cc1cc(C)nc(NN=C/C=C/c2ccccc2)n1	-	-	0	-	-	-	-
CN1CCN(C(=S)c2ccc([N+](=O)[O-])cc2)CC1	0	0	0	0	61	0	55	Diaph ctr 10uM=0;Diaphorase 30uM=0
Oc1ccc(C=NNC(=S)Nc2cccnc2)c(O)c1	-	-	0	-	-	-	-
COc1ccc(C(C)=N/N=C2/NC(=O)CC(C(=O)O)S2)cc1F (stereo not drawn)	-	-	0	-	-	-	-
O=C(COC(=O)CSc1ccc([N+](=O)[O-])cc1)NCCCc1ccccc1	0	0	0	0	66	0	0
CN1CCN(S(=O)(=O)c2ccc(N3CCN(c4ccc(O)cc4)CC3)c([N+](=O)[O-])c2)CC1	0	0	0	0	72	0	0
CCOc1ccccc1N(CC(=O)NN=C(C)c1cccc(Br)c1)S(C)(=O)=O	-	-	0	-	-	-	-

Screens from PubChem BioAssay.
